Source: publication PMC3960997 (Biochimica et biophysica acta, 2013)

Key:
full length TDP-43 [1] = target: T1, full length TDP-43 (Homo sapiens, UniProt Q13148); assay: Inhibition of UBQLN2 binding to full length TDP-43
Outline: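 Test-compound dilutions were preincubated 15-30 min at room temperature with GST-tagged full-length TDP-43 (100 ng/mL, 1.6 nM) in 20 mM Tris pH 7.0, 2 mM MgCl₂, 0.05% CHAPS, 1% glycerol. HIS-UBQLN2 (100 ng/mL, 1.4 nM) was added for 2 hr at RT. Anti-GST Tb donor plus anti-HIS d2 acceptor were added for 1 hr. Read-out was TR-FRET 665/620 nm ratio (ex 330 nm). IC50 from three-parameter fit; geometric mean of four determinations.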

full length TDP-43 [2] = target: T1, full length TDP-43; assay: Inhibition of bt-TG12 binding to full length TDP-43
Outline: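 In the same Tris pH 7.0 buffer, GST-tagged full-length TDP-43 (1.6 nM) was preincubated 15-30 min at RT with test-compound dilutions. 1.0 nM biotinylated TG12 was then added for 2 hr at RT. Streptavidin Tb donor and anti-GST d2 acceptor (2.6 μg/mL) were added for 1 hr, then time-resolved fluorescence 665/620 ratio. IC50 from three-parameter dose-response fit; geometric means of four determinations.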

[3] = target: T2, C-terminal TDP-43 (261-414 aa) (Homo sapiens, UniProt Q13148); assay: Mode of inhibition of UBQLN2 binding to C-terminal TDP-43
Outline: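 GST-tagged C-terminal TDP-43 (261-414 aa, 4.6 nM) was incubated 2 hr at RT with a HIS-UBQLN2 concentration series, with no test compound or 1, 3.2, 10 or 32 μM. Anti-GST/anti-HIS HTRF antibodies were added for 1 hr, then TR-FRET ratio; nonspecific binding measured without TDP-43. Saturation isotherms globally fitted to a competitive inhibition model. Duplicates, repeated at least three times.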

full length TDP-43 [4] = target: T1, full length TDP-43; assay: Mode of inhibition of UBQLN2 binding to full length TDP-43
Outline: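 Saturation series: GST-tagged full-length TDP-43 (100 ng/mL, 1.6 nM) with HIS-UBQLN2 (1.0–60 nM), plus oligonucleotide (0–1 μM) or test compound (0–32 μM), 2 hr at RT. Anti-GST/anti-HIS HTRF antibodies were added for 1 hr; nonspecific binding taken without TDP-43. Global nonlinear fits to mixed versus noncompetitive inhibition models compared by F-test; Ki from global model. Duplicates, repeated at least three times.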

[5] = target: T2, C-terminal TDP-43 (261-414 aa); assay: UBQLN2 saturation binding to C-terminal TDP-43; conditions: read-out: KD for UBQLN2 binding to C-terminal TDP-43, C-terminal TDP-43 (261-414 aa) 4.6 nM, n=4
full length TDP-43 [6] = target: T1, full length TDP-43; assay: Mode of inhibition of bt-TG12 binding to full length TDP-43; conditions: F-test comparison of global fits with the mixed inhibition model
Outline: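 Biotinylated TG12 (3–1300 pM) was incubated 2 hr at RT with GST-tagged full-length TDP-43 (1.6 nM), without or with HIS-UBQLN2 (1.0, 3.2, 10, 32 nM). Streptavidin Tb donor and anti-GST d2 acceptor (2.6 μg/mL) were added for 1 hr; nonspecific binding measured without TDP-43. Global nonlinear fits to mixed versus noncompetitive inhibition models compared by F-test. Duplicates, repeated at least three times.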

[7] = target: T3, N-terminal TDP-43 (1-260 aa) (Homo sapiens, UniProt Q13148); assay: UBQLN2 saturation binding to N-terminal TDP-43; conditions: N-terminal TDP-43 (1-260 aa) 2.2 nM, data not shown
[8] = target: T3, N-terminal TDP-43 (1-260 aa); assay: Inhibition of bt-TG12 binding to N-terminal TDP-43; conditions: 1.0 nM bt-TG12, N-terminal TDP-43 2.2 nM, n=3
Outline: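 GST-tagged N-terminal TDP-43 (1-260 aa; 100 ng/mL, 2.2 nM) was incubated 2 hr at RT with 1.0 nM biotinylated TG12 and either unlabeled oligonucleotide (1 pM–1 μM) or HIS-UBQLN2 (0.3 pM–0.3 μM). Streptavidin Tb donor plus anti-GST d2 acceptor (2.6 μg/mL) were added for 1 hr. Normalized to % bound (0% = 1.0 μM unlabeled TG12); IC50 from three-parameter fit. Duplicates, experiment repeated three times.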

[9] = target: N-terminal 6XHIS tagged full length UBQLN2 (human, UniProt Q9UHD9 1-624); assay: AlphaScreen or HTRF
N-terminal 6XHIS tagged full length UBQLN2, sequence (Q9UHD9 whole entry): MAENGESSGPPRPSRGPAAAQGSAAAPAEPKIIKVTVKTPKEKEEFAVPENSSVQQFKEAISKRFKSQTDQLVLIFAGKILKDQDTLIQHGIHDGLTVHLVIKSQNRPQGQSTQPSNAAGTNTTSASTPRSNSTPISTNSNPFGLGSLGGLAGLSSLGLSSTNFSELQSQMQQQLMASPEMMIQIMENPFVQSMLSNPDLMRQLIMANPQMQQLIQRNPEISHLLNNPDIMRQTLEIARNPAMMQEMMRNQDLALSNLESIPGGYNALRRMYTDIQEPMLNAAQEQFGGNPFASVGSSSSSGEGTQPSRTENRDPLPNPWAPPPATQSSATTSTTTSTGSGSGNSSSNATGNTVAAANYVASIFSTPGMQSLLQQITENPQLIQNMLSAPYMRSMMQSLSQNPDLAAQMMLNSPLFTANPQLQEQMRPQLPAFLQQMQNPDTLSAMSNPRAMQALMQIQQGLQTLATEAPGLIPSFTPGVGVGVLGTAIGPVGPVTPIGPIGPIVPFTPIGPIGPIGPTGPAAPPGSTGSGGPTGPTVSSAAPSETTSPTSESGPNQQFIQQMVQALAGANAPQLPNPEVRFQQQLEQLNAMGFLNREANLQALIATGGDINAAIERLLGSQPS

T1 sequence (Q13148 whole entry): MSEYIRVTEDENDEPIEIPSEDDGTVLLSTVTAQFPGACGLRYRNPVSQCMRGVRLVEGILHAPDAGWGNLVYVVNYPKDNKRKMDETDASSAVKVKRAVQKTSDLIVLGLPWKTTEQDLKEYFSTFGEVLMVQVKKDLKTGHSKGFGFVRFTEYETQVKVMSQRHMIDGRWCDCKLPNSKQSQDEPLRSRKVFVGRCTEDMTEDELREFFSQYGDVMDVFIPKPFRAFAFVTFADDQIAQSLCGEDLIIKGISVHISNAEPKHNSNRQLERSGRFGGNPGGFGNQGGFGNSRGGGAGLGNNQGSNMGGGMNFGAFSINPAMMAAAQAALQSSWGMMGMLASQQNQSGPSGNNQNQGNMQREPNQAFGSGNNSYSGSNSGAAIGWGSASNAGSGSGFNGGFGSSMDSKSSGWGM
T3 sequence (Q13148 1-260): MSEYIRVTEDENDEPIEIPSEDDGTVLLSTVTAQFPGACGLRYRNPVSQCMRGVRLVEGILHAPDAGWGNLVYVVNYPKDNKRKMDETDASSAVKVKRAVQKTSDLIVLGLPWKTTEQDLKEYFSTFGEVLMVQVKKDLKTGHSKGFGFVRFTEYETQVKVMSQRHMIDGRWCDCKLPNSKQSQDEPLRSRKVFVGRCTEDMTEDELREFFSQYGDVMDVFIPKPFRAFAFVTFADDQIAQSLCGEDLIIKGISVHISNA

## COc1ccc(-c2cc(NCCCN(C)C)c3ccccc3n2)cc1 [AAQ1, (3-{[2-(4-methoxyphenyl)quinolin-4-yl]amino}propyl)dimethylamine]
Full length TDP-43 [1]
  IC50: 5500 nM
Full length TDP-43 [1]; full length TDP-43
  Fold less potent for inhibition of UBQLN2 binding compared to inhibition of nucleic acid binding to TDP-43: 5 fold
Full length TDP-43 [2]
  IC50: 1000 nM
[3]
  Ki: 4200 nM
[3]; C-terminal TDP-43 (261-414 aa)
  Mode of inhibition of UBQLN2 binding to C-terminal TDP-43: competitive
Full length TDP-43 [4]
  Ki: 3400 nM
Full length TDP-43 [4]; F-test comparison of global fits with the mixed inhibition model
  Mode of inhibition of UBQLN2 binding to full length TDP-43: competitive

## 5′-CTGCTTTTTGCCTGTACTGGGTCTCTGTGGTT-3′ (DNA CTGCTTTTTGCCTGTACTGGGTCTCTGTGGTT; chemistry not given here) [TAR32, reference compound]
Full length TDP-43 [2]; bt-TG12 binding to full length TDP-43
  Fold IC50 relative to TG12 for inhibition of nucleic acid binding: ~ 10 fold
Full length TDP-43 [2]; read-out: IC50 (95% CI) inhibition of bt-TG12 binding to full length TDP-43, 1.0 nM bt-TG12, TDP-43 1.6 nM, geometric mean of four determinations (Section 2.4)
  IC50: 16 nM

## UBQLN2: N-terminal 6XHIS tagged full length UBQLN2 protein, custom made by ProteinTech Group
[5]
  Kd: 8.7 nM
Full length TDP-43 [6]
  Mode of inhibition of bt-TG12 binding to full length TDP-43: noncompetitive
[7]
  UBQLN2 binding to N-terminal TDP-43: unable to detect appreciable UBQLN2 binding
[8]
  IC50 for inhibition of bt-TG12 binding to N-terminal TDP-43: unable to inhibit

## CN(C)CCN(C)c1cc(-c2ccccc2)nc2ccccc12 [AAQ2, N-[2-(dimethylamino)ethyl]-N-methyl-2-phenylquinolin-4-amine]
Full length TDP-43 [1]
  IC50: > 100 nM
Full length TDP-43 [1]; 1.4 nM UBQLN2, TDP-43 1.6 nM
  IC50 inhibition of UBQLN2 binding to TDP-43: no activity
Full length TDP-43 [2]
  IC50: > 100 nM
Full length TDP-43 [2]; 1.0 nM bt-TG12, TDP-43 1.6 nM
  IC50 inhibition of bt-TG12 binding to TDP-43: no activity

B1: Human N-terminal GST tagged C-terminal TDP-43 (261-414 aa) (domain or fragment, UniProt Q13148 261-414, looked up)
chain: EPKHNSNRQLERSGRFGGNPGGFGNQGGFGNSRGGGAGLGNNQGSNMGGGMNFGAFSINPAMMAAAQAALQSSWGMMGMLASQQNQSGPSGNNQNQGNMQREPNQAFGSGNNSYSGSNSGAAIGWGSASNAGSGSGFNGGFGSSMDSKSSGWGM
[9]
  Kd: 8.7 nM
